Series [1] concerns 3T3-L1. Nature of the series: Activation of AMPK pathway in mouse 3T3-L1 cells assessed as increase in CPT-1beta mRNA expression at 1 uM after 24 hrs by RT-qPCR analysis. The class given is cell-based. As to conditions: filed as activator. On the technique in general: In qPCR the cycle at which signal appears reflects the starting amount.
The subject of series [2] is 3T3-L1. The experiment in a line: Lipid lowering activity in mouse 3T3-L1 cells assessed as reduction in adipogenic cocktail-induced triglyceride levels at 5 uM incubated for 6 days by GPO-POD assay relative to control. It counts as functional. The arrangement: scale not given: the % may be the effect or the level left. As to conditions: time 6 day. An outline of the steps:
(§1)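 Confluent 3T3-L1 cells were treated from day 0 in cocktail (IBMX, dexamethasone, insulin) for 3 days, then re-dosed in insulin medium for 3 more days. For dose–response, concentrations were 0–10 µM (0.01, 0.1, 0.3, 1, 3, 10). On day 6, cells were lysed in 0.2% Triton X-100 and TG was measured by GPO-POD and normalized to BCA protein as % of control. EC50 was fitted from the dose–response. N = 4.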

The subject of series [3] is 3T3-L1. The experiment in a line: Activation of AMPK pathway in adipogenic cocktail-induced mouse 3T3-L1 cells assessed as increase in AMP to ATP ratio at 1 uM after 24 hrs. It counts as cell-based. To be noted: filed as activator.
In series [4] the test system is 3T3-L1. The experiment in a line: Activation of AMPK pathway in mouse 3T3-L1 cells assessed as increase in ACSL mRNA expression at 1 uM after 24 hrs by RT-qPCR analysis. It counts as cell-based. To be noted: filed as activator.
The subject of series [5] is 3T3-L1. Nature of the series: Lipid lowering activity in mouse 3T3-L1 cells assessed as adipogenic cocktail-induced triglyceride levels at 1 uM by GPO-POD assay. The class given is functional, cell-based. As to conditions: time day <=6. An outline of the steps: as §1
Series [6] relates to Mus musculus. Nature of the series: Antiobesity activity in high fat diet-induced obese C57BL/6J mouse model assessed as decrease in TG level at 20 mg/kg, ip administered for every other days for 6 weeks by Oil-red O staining based assay. The class given is functional, organism-based. A digest of the protocol:
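Male C57BL/6J mice on HFC diet, dosed 20 mg/kg i.p. every other day for 6 weeks. Tissues fixed in 4% formaldehyde, paraffin-embedded, cut into 4 µm sections and stained with H&E or Oil-red O. Six random fields per sample scored blind.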

For series [7], the system named is Mus musculus. Nature of the series: Antiobesity activity in high fat diet-induced obese C57BL/6J mouse model assessed as decrease in fat mass at 20 mg/kg, ip administered for every other days for 6 weeks. The class given is functional, organism-based.
The nature of series [8]: Apparent volume of distribution in Sprague-Dawley rat at 2 mg/kg, iv up to 24 hrs by LC-MS/MS analysis. It counts as ADME, organism-based. To be noted: in vivo, read-out: Vz. An outline of the steps: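 Male SD rats (180–220 g, n = 3) received compound in ethanol/saline (5:95), either intravenously at 2 mg/kg or intragastrically at 5 mg/kg. Plasma was sampled at 0, 0.5, 1, 2, 4, 8, 12 and 24 h. Concentrations were measured by LC-MS/MS, and PK parameters were calculated from the concentration–time data.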

Series [9] concerns 3T3-L1. The experiment in a line: Inhibition of mouse 3T3-L1 cells adipocyte differentiation assessed as reduction in adipogenic cocktail-induced SCD1 protein expression at 0.3 to 1 uM after 6 days by Western blot analysis. The class given is functional, cell-based. To be noted: dose 0.3-1 µM, time 6.0 day. A digest of the protocol:
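3T3-L1 preadipocytes were differentiated with cocktail for 3 days, then insulin medium for 3 days, with compound (0.3 or 1 µM) present throughout. Cells were harvested on day 6 and proteins measured by Western blot, with densitometry normalized to actin.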

Series [10] concerns 3T3-L1. Nature of the series: Activation of AMPK pathway in adipogenic cocktail-induced mouse 3T3-L1 cells assessed as decrease in ATP level at 0.3 to 1 uM after 24 hrs. It counts as cell-based. As to conditions: filed as activator, dose 0.3-1 µM. A digest of the protocol: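 Confluent 3T3-L1 pre-adipocytes exposed to adipogenic cocktail (0.5 mM IBMX, 100 ng/mL dexamethasone, 2 µg/mL insulin) with compound at 0.3 or 1 µM for 24 h. ATP quantified with a commercial luminescent kit and normalized to protein.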

In series [11] the test system is 3T3-L1. Nature of the series: Lipid lowering activity in mouse 3T3-L1 cells assessed as reduction in adipogenic cocktail-induced triglyceride levels at 1 uM incubated for 6 days by Oil-red O staining based assay. The class given is functional, cell-based. To be noted: time 6.0 day. An outline of the steps:
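Differentiating 3T3-L1 cells were treated at 1 µM for 6 days, then washed with PBS and fixed in 4% formaldehyde for 1 h. Cells were stained with 0.3% Oil Red O for 30 min at room temperature in the dark and imaged at ×200.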

In series [12] the test system is Mus musculus. The experiment in a line: Antiobesity activity in high fat diet-induced obese C57BL/6J mouse model assessed as LDL cholesterol level at 20 mg/kg, ip administered for every other days for 6 weeks by auto-analyzer method (reference value: 0.9 +/- 0.4 mM). It counts as functional. An outline of the steps:
(§2)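 Male C57BL/6J mice (7–8 weeks) fed HFC diet (60% fat, 1% cholesterol) for up to 14 weeks. From week 9, given 20 mg/kg i.p. every other day for 6 weeks in saline with 10% ethanol and 10% castor oil, or vehicle. Body weight and food intake recorded daily. At end, mice fasted 6 h, anesthetized, and blood collected into EDTA. Plasma chemistry run on an auto-analyzer; insulin by ultra-sensitive ELISA.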

Series [13] is described as follows: AUC(0 to infinity) in Sprague-Dawley rat at 2 mg/kg, iv up to 24 hrs by LC-MS/MS analysis. The arrangement: route intravenous, dose 2 mg/kg, time <=24. To be noted: in vivo. The class given is ADME, organism-based. A digest of the protocol: (§3)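 Male Sprague-Dawley rats (180-220 g, n = 3) received a single intravenous dose of 2 mg/kg in ethanol/saline (5:95). Blood was sampled at 0, 30 min, 1, 2, 4, 8, 12 and 24 h after dosing and centrifuged to plasma. Plasma drug levels were measured by LC-MS/MS, and pharmacokinetic parameters were calculated from the concentration-time data.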

The test system of series [14] is Mus musculus. The experiment in a line: Antiobesity activity in high fat diet-induced obese C57BL/6J mouse model assessed as decrease in liver weight at 20 mg/kg, ip administered for every other days for 6 weeks. It counts as functional, organism-based.
The test system of series [15] is Mus musculus. Nature of the series: Antiobesity activity in high fat diet-induced obese C57BL/6J mouse model assessed as blood urea nitrogen level at 20 mg/kg, ip administered for every other days for 6 weeks by auto-analyzer method (reference value: 14.6 +/- 1.4 mM). The class given is functional.
A short description of series [16]: AUC(0 to t) in Sprague-Dawley rat at 2 mg/kg, iv up to 24 hrs by LC-MS/MS analysis. The arrangement: route intravenous, dose 2 mg/kg, time <=24. It counts as ADME, organism-based. As to conditions: in vivo. An outline of the steps: as §3
The test system of series [17] is 3T3-L1. The experiment in a line: Activation of AMPK pathway in mouse 3T3-L1 cells assessed as increase in NRF2 mRNA expression at 0.3 to 1 uM after 24 hrs by RT-qPCR analysis. The class given is cell-based. As to conditions: filed as activator, dose 0.3-1 µM.
The test system of series [18] is 3T3-L1. Nature of the series: Activation of AMPK pathway in mouse 3T3-L1 cells assessed as increase in TFAM mRNA expression at 0.3 to 1 uM after 24 hrs by RT-qPCR analysis. The class given is cell-based. To be noted: filed as activator, dose 0.3-1 µM.
For series [19], the system named is C2C12. Nature of the series: Activation of AMPK pathway in mouse C2C12 cells assessed as increase in glucose uptake at 0.3 to 1 uM after 6 hrs by 2-NBDG/Hoechst 33342 staining based Confocal microscopic method. It counts as cell-based. To be noted: filed as activator, dose 0.3-1 µM. A digest of the protocol:
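C2C12 myoblasts kept in DMEM with 10% FBS and 1% penicillin/streptomycin at 37 °C under 5% CO2.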

In series [20] the test system is Mus musculus. The experiment in a line: Antiobesity activity in high fat diet-induced obese C57BL/6J mouse model assessed as decrease in body weight at 20 mg/kg, ip administered for every other days for 6 weeks. It counts as functional, organism-based. A digest of the protocol:
as §2

Series [21] has as its system 3T3-L1. The experiment in a line: Activation of AMPK pathway in mouse 3T3-L1 cells assessed as increase in PCG1alpha mRNA expression at 0.3 to 1 uM after 24 hrs by RT-qPCR analysis. It counts as cell-based. As to conditions: filed as activator, dose 0.3-1 µM.
The test system of series [22] is Mus musculus. Nature of the series: Antiobesity activity in high fat diet-induced obese C57BL/6J mouse model assessed as glucose level at 20 mg/kg, ip administered for every other days for 6 weeks by auto-analyzer method (reference value: 11.8 +/- 1.3 mM). The class given is functional. An outline of the steps:
as §2

Activity calls are given as the source filed them. The calls are words filed in the database; no cut-off is given here.

With `CN(C)CCCNc1nc(-c2[nH]c3ccccc3c2C=O)nc2ccccc12`, the result in series [1], in series [3] and in series [4] was Active. Further, the Activity in [2] worked out at 89.3%.

As usually defined, the AUC(0-inf) is total exposure, with the tail of the curve extrapolated. In general, AUC(0-t) refers to exposure summed from dosing to a finite time, without extrapolation to infinity. For the compound `COc1ccc2[nH]c(-c3nc(NCCCCN4CCCC4)c4ccccc4n3)c(C=O)c2c1`, the Activity entry in [5] was “Dose-dependent effect”; in series [12], 0.81 mM; in [15], 11.5 mM; in series [22], 9.3 mM. For the same compound, the result in series [6], in series [7], in [10], in series [11], in [14] and in series [17] was Active. Also, the outcome in series [18], in series [19], in series [20] and in [21] was Active. The Vd in [8] was 40.7 L/kg. Also, in series [9], the inhibition result is “Active”. In addition, the AUC(0-inf) in series [13] was 314 ng·h/mL. Moreover, the AUC(0-t) at 24 h in [16] was 308 ng·h/mL.

Values taken from ChEMBL document CHEMBL4732044, “Discovery of a promising agent IQZ23 for the treatment of obesity and related metabolic disorders” (Eur J Med Chem, 2020).
